The source made the active and inactive calls. The calls are words filed in the database; no cut-off is given here.
How the values were obtained:
[1] = target: T1, Peroxisome proliferator-activated receptor alpha (Homo sapiens) (UniProt Q07869); assay: Agonist activity at human PPARalpha expressed in HepG2 cells co-transfected with PPRE3-TK-luc assessed as beta-galactosidase activity after 20 to 22 hrs by luciferase based transactivation assay relative to WY-14643; format: functional, cell-based
T1 sequence (whole entry): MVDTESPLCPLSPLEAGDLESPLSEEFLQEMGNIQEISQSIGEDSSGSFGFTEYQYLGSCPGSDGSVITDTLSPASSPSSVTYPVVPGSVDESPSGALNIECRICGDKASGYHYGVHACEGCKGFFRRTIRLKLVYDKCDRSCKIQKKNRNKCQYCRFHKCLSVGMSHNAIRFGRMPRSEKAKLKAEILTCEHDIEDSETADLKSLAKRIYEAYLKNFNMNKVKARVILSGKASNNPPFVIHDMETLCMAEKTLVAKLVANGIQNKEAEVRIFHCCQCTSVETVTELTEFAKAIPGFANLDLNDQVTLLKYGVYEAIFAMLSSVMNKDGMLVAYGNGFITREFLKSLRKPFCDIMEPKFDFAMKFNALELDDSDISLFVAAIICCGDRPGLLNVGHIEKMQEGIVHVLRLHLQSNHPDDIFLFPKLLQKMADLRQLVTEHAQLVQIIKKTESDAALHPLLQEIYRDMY
In short: (§1)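 HepG2 (MEM, 10% FBS, NEAA, pyruvate, pen/strep) seeded 400,000 cells/well, transfected (Superfect) with pSG5 vector carrying full-length hPPAR cDNA plus PPRE3-TK-luc; 3 h at 37 °C, 5% CO2, then ligand-containing medium added, 20–22 h.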

[2] = target: T2, Peroxisome proliferator-activated receptor alpha (Homo sapiens, UniProt Q07869); assay: Agonist activity at human PPARalpha expressed in HepG2 cells co-transfected with PPRE3-TK-luc assessed as beta-galactosidase activity after 20 to 22 hrs by luciferase based transactivation assay; format: functional, cell-based
T2 sequence (Q07869 whole entry): T1 sequence (whole entry)

[3] = target: T3, Peroxisome proliferator-activated receptor gamma (Homo sapiens, UniProt P37231); format: functional, cell-based, HepG2
T3 sequence (P37231 whole entry): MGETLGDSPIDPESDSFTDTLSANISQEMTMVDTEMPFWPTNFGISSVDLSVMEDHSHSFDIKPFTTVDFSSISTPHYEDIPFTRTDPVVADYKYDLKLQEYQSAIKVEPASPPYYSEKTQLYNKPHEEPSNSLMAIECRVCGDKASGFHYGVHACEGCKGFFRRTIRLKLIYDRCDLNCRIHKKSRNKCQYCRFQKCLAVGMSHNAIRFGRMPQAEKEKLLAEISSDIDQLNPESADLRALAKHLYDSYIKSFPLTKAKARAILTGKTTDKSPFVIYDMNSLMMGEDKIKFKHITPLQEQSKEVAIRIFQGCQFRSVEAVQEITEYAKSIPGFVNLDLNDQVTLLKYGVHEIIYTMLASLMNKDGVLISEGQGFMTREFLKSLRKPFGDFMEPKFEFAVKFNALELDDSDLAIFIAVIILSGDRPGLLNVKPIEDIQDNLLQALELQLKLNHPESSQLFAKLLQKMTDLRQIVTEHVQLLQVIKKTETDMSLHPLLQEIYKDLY

[4] = target: T4, Peroxisome proliferator-activated receptor delta (Homo sapiens) (UniProt Q03181); assay: Agonist activity at human PPARdelta expressed in HepG2 cells co-transfected with PPRE3-TK-luc assessed as beta-galactosidase activity after 20 to 22 hrs by luciferase based transactivation assay relative to GW-501516; format: functional, cell-based; in short: as §1
T4 sequence (whole entry): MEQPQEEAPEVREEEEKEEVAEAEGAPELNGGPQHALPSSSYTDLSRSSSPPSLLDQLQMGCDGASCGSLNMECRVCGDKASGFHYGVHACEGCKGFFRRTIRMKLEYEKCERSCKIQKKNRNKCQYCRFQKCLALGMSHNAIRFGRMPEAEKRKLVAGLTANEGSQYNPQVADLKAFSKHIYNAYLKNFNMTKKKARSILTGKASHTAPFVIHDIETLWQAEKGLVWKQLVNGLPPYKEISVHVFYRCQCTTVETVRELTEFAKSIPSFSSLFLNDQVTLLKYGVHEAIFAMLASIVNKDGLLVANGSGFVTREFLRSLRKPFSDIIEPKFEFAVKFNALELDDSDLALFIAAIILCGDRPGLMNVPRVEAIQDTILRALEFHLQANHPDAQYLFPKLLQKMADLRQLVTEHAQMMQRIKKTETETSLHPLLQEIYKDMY

[5] = target: T5, Peroxisome proliferator-activated receptor delta (Homo sapiens, UniProt Q03181); assay: Agonist activity at human PPARdelta expressed in HepG2 cells co-transfected with PPRE3-TK-luc assessed as beta-galactosidase activity after 20 to 22 hrs by luciferase based transactivation assay; format: functional, cell-based
T5 sequence (Q03181 whole entry): T4 sequence (whole entry)

Mus musculus [6] = assay: Antihyperglycemic activity in db/db mouse assessed as reduction of serum glucose level at 10 mg/kg, po qd for 14 days relative to control; format: functional; design: scale not given: the % may be the effect or the level left
In short: (§2)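 Male db/db mice, 12–14 weeks, 30–40 g, tail-bled before the study. Groups of six were matched for plasma glucose, TG and TC. Dosing was oral once daily for 14 days, with vehicle 0.5% methylcellulose in water, and mice were fed ad libitum. About 1 h after the last dose, mice were tail-bled and serum/plasma glucose and TG measured. Values are % change versus vehicle-treated mice, mean ± SD (n = 6).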

Mus musculus [7] = assay: Antihyperlipidemic activity in db/db mouse assessed as reduction of serum triglyceride level at 10 mg/kg, po qd for 14 days relative to control; format: functional; design: scale not given: the % may be the effect or the level left; in short: as §2
Syrian golden hamster [8] = assay: Antihyperlipidemic activity in high fat-high cholesterol-fructose fed hamster assessed as increase of serum HDL-cholesterol level at 10 mg/kg, po qd for 14 days; format: functional, organism-based; design: dose 10 mg/kg; details: Mesocricetus auratus
Syrian golden hamster [9] = assay: Antihyperlipidemic activity in high fat-high cholesterol-fructose fed hamster assessed as decrease of serum LDL-cholesterol level at 10 mg/kg, po qd for 14 days; format: functional, organism-based; design: dose 10 mg/kg; details: Mesocricetus auratus
Mus musculus [10] = assay: Antihyperglycemic activity in db/db mouse assessed as reduction of serum glucose level at 3 mg/kg, po qd for 14 days relative to control; format: functional; design: scale not given: the % may be the effect or the level left; in short: as §2
Mus musculus [11] = assay: Antihyperlipidemic activity in db/db mouse assessed as reduction of serum triglyceride level at 3 mg/kg, po qd for 14 days relative to control; format: functional; design: scale not given: the % may be the effect or the level left; in short: as §2

With `C/C(=N\OCc1nc(-c2ccc(C)cc2)oc1C)c1ccc(OCC(=O)O)c(C)c1` the Emax [1] was 45.3%, the EC50 [2] was 150 nM and the EC50 [3] was 400 nM. The Emax [4] was 67.6% and the EC50 [5] was 300 nM.

`Cc1cc(/C(=N/OCc2nc(-c3ccccc3)oc2C)C2CCCCC2)ccc1OCC(=O)O` gave an Emax [1] of 9.7% and an Emax [4] of 58.8%.

`C/C(=N\OCc1sc(-c2ccc(C(F)(F)F)cc2)nc1C)c1ccc(OCC(=O)O)cc1` gave an Emax [1] of 86.2% and an Emax [4] of 60.6%.

For `CC/C(=N\OCc1nc(-c2ccc(C)cc2)oc1C)c1ccc(OCC(=O)O)c(C)c1`, the Emax [1] was 72.6% and the Emax [4] was 56.3%.

Work on `C/C(=N\OCc1sc(-c2ccc(C(F)(F)F)cc2)nc1C)c1ccc(OCC(=O)O)c(C)c1` yielded an Emax [1] of 99.8%, an EC50 [2] of 8 nM and an EC50 [3] of 6 nM. It also gave an Emax [4] of 90.1%, an EC50 [5] of 10 nM and an Activity (Mus musculus [6]) of -23.2%. For the same molecule, the Activity (Mus musculus [7]) was -36.5%, the Activity (Syrian golden hamster [8]) was “Active” and the Activity (Syrian golden hamster [9]) was “Active”.

`CCO[C@@H](Cc1ccc(OCCc2ccc(OS(C)(=O)=O)cc2)cc1)C(=O)O` [TESAGLITAZAR] gave an Activity (Mus musculus [10]) of -60.2% and an Activity (Mus musculus [11]) of -54.4%.

Molecule `CC/C(=N\OCc1sc(-c2ccc(C(F)(F)F)cc2)nc1C)c1ccc(OCC(=O)O)cc1` has an Emax [1] of 97.5% and an Emax [4] of 41.4%.

Work on `Cc1cc(/C(=N/OCc2sc(-c3ccc(C(F)(F)F)cc3)nc2C)C2CCCCC2)ccc1OCC(=O)O` yielded an Emax [1] of 57.9%, an EC50 [2] of 1600 nM and an EC50 [3] of 1000 nM. The Emax [4] was 98.7% and the EC50 [5] was 700 nM.

`C/C(=N\OCc1nc(-c2ccccc2)oc1C)c1ccc(OCC(=O)O)c(C)c1` was tested, and the Emax [1] was 84.5%, the EC50 [2] was 500 nM and the EC50 [3] was 300 nM. For the same molecule, the Emax [4] was 74.5%, the EC50 [5] was 800 nM and the Activity (Mus musculus [6]) was -59.9%. The Activity (Mus musculus [7]) was -52.4%, the Activity (Syrian golden hamster [8]) was “Active” and the Activity (Syrian golden hamster [9]) was “Active”.

Molecule `CC/C(=N\OCc1sc(-c2ccc(C(F)(F)F)cc2)nc1C)c1ccc(OCC(=O)O)c(C)c1` has an Emax [1] of 96.4%, an EC50 [2] of 120 nM and an EC50 [3] of 800 nM. It also gave an Emax [4] of 61.9% and an EC50 [5] of 800 nM.

For `C/C(=N\OCc1nc(-c2ccc(C)cc2)oc1C)c1ccc(OCC(=O)O)cc1`, the Emax [1] was 51.1% and the Emax [4] was 48.1%.

`CC(C)(Oc1ccc(CCNC(=O)c2ccc(Cl)cc2)cc1)C(=O)O` [BEZAFIBRATE] showed an EC50 [3] of 57200 nM and an EC50 [5] of 18900 nM.

In the case of `Cc1cc(SCc2sc(-c3ccc(C(F)(F)F)cc3)nc2C)ccc1OCC(=O)O`, the Emax [1] is reported as 76.9%.

With `CCC/C(=N\OCc1nc(-c2ccc(C)cc2)oc1C)c1ccc(OCC(=O)O)c(C)c1` the Emax [1] was 33.3% and the Emax [4] was 46.8%.

Molecule `CC/C(=N\OCc1nc(-c2ccc(C)cc2)oc1C)c1ccc(OCC(=O)O)cc1` has an Emax [1] of 68.5% and an Emax [4] of 49.2%.

`CCC/C(=N\OCc1sc(-c2ccc(C(F)(F)F)cc2)nc1C)c1ccc(OCC(=O)O)c(C)c1` showed an Emax [1] of 58.7% and an Emax [4] of 48.3%.

Molecule `C/C(=N\OCc1nc(-c2ccccc2)oc1C)c1ccc(OCC(=O)O)cc1` has an Emax [1] of 58.8% and an Emax [4] of 52.1%.

For `CC/C(=N\OCc1nc(-c2ccccc2)oc1C)c1ccc(OCC(=O)O)c(C)c1`, the Emax [1] was 56.4% and the Emax [4] was 72.3%.

In the case of `CCC/C(=N\OCc1nc(-c2ccccc2)oc1C)c1ccc(OCC(=O)O)c(C)c1`, the Emax [1] is reported as 14.1% and the Emax [4] is reported as 51.7%.

Molecule `CC/C(=N\OCc1nc(-c2ccccc2)oc1C)c1ccc(OCC(=O)O)cc1` has an Emax [1] of 42.5% and an Emax [4] of 46.4%.

Molecule `Cc1ccc(-c2nc(CO/N=C(/c3ccc(OCC(=O)O)c(C)c3)C3CCCCC3)c(C)o2)cc1` has an Emax [1] of 14.1% and an Emax [4] of 56.6%.
